Laboratory results taken from ChEMBL document CHEMBL3525985, “Regiospecificity and stereospecificity of human UDP-glucuronosyltransferases in the glucuronidation of estriol, 16-epiestriol, 17-epiestriol, and 13-epiestradiol” (Drug Metab Dispos, 2013).

How the values were obtained:
Format in all cases: ADME
[1] = molecular target: T1, UDP-glucuronosyltransferase 1A10 (Homo sapiens, UniProt Q9HAW8); experiment: Drug metabolism assessed as recombinant human C-terminal His-tagged UGT1A10-mediated estriol-3-glucuronide formation after 15 to 60 mins by Michaelis-Menten equation analysis in presence of UDPGA; conditions: recombinant enzyme
T1 sequence (Q9HAW8 whole entry): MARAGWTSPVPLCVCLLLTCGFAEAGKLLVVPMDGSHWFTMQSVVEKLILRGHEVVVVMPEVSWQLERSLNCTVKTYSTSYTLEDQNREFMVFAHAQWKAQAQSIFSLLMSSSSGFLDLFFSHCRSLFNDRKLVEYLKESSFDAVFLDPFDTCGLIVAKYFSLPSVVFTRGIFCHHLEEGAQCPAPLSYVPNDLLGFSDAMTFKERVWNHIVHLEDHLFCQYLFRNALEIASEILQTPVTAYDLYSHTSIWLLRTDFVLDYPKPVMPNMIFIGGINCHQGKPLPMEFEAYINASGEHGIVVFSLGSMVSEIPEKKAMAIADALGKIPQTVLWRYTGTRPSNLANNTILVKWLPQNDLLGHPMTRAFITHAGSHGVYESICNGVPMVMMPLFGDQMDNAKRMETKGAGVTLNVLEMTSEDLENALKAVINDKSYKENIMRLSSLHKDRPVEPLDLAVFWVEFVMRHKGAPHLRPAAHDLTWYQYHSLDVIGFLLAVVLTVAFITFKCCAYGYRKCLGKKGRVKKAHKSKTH
Procedure, shortened: (§1)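 For kinetics, the aglycone ranged from 0.2 to 300 μM in DMSO (10% final) with 5 mM UDPGA, 10 mM MgCl₂ and 50 mM phosphate pH 7.4. Enzyme was UGT-enriched insect cell membranes. Incubation was 15–60 min at 37°C, in triplicate, keeping substrate consumption ≤10%. Products were measured by HPLC and fitted to Michaelis-Menten. Rates were normalized to expression level.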

[2] = molecular target: T2, UDP-glucuronosyltransferase 2A1 (Homo sapiens, UniProt P0DTE4); experiment: Drug metabolism assessed as recombinant human C-terminal His-tagged UGT2A1-mediated estradiol-3-glucuronide/estradiol-17-glucuronide formation at 200 uM after 15 to 60 mins by HPLC analysis in presence of UDPGA; conditions: recombinant enzyme
T2 sequence (P0DTE4 whole entry): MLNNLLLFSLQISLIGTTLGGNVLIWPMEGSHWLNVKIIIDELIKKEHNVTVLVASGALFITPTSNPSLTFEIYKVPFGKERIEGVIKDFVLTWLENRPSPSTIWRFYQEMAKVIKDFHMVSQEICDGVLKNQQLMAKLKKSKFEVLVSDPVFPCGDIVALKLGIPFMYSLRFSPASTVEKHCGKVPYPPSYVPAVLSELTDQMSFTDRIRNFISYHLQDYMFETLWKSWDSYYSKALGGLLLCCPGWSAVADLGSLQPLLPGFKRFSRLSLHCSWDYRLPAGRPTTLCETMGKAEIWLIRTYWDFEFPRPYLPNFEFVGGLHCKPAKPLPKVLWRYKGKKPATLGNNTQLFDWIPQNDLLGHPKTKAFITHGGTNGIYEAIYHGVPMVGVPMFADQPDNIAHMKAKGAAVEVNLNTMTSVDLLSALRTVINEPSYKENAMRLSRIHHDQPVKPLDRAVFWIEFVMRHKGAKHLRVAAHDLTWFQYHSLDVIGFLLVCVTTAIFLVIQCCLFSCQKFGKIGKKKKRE
Procedure, shortened: (§2)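 Screening at a single substrate concentration of 200 μM, in triplicate. The reaction used 5 or 50 µg of UGT-enriched insect cell membranes in 50 mM phosphate pH 7.4 with 10 mM MgCl₂ and 5 mM UDPGA, 10% final DMSO. Incubation was 15–60 min at 37°C. Perchloric acid stopped the reaction and supernatants were analysed by HPLC. Controls lacked UDPGA. Rates were normalized to relative UGT expression level.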

[3] = molecular target: T3, UDP-glucuronosyltransferase 1A4 (Homo sapiens, UniProt P22310); experiment: Drug metabolism assessed as recombinant human C-terminal His-tagged UGT1A4-mediated 16-epiestriol-16-glucuronide formation at 200 uM after 15 to 60 mins by HPLC analysis in presence of UDPGA; conditions: recombinant enzyme; procedure, shortened: as §2
T3 sequence (P22310 whole entry): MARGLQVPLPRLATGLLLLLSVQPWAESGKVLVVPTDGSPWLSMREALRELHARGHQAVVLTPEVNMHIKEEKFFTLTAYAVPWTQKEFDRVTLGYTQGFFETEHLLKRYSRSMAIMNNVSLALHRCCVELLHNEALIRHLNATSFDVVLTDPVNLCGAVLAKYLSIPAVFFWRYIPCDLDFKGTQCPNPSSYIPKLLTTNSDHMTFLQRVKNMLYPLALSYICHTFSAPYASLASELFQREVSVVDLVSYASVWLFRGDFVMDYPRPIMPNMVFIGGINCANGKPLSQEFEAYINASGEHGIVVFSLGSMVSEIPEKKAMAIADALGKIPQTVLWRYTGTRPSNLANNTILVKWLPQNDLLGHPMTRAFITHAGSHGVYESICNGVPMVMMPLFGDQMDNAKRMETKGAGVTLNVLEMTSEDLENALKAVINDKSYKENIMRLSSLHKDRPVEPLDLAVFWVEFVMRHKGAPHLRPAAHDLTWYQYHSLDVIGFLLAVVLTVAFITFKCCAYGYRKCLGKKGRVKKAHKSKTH

[4] = molecular target: T4, UDP-glucuronosyltransferase 2B7 (Homo sapiens, UniProt P16662); experiment: Drug metabolism assessed as recombinant human C-terminal His-tagged UGT2B7-mediated 16-epiestriol-16-glucuronide formation after 15 to 60 mins by Michaelis-Menten equation analysis in presence of UDPGA; conditions: recombinant enzyme; procedure, shortened: as §1
T4 sequence (P16662 whole entry): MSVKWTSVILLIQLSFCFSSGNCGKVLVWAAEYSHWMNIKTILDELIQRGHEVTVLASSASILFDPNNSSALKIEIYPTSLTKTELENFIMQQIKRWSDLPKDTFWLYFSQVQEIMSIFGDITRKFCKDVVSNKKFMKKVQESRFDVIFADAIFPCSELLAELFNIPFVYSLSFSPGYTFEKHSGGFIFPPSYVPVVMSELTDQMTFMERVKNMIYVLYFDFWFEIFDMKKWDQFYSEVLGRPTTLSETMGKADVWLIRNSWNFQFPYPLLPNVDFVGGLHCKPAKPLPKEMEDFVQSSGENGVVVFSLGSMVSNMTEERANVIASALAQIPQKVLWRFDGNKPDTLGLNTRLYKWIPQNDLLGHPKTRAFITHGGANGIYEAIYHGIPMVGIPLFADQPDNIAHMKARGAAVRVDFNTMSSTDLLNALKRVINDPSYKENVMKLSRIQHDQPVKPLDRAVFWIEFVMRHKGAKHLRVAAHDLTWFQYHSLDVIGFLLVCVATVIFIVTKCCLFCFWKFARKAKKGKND

[5] = molecular target: T2, UDP-glucuronosyltransferase 2A1; experiment: Drug metabolism assessed as recombinant human C-terminal His-tagged UGT2A1-mediated 17-epiestriol-17-glucuronide formation at 5 mg after 5 hrs by NMR spectroscopic analysis in presence of UDPGA

Work on `C[C@]12CC[C@@H]3c4ccc(O)cc4CC[C@H]3[C@@H]1C[C@@H](O)[C@@H]2O` [ESTRIOL] yielded a Drug metabolism [1] of 840 pmol/min/mg.

In the case of `C[C@]12CC[C@@H]3c4ccc(O)cc4CC[C@H]3[C@@H]1CC[C@@H]2O` [ESTRADIOL], the Drug metabolism [2] is reported as “metabolite_detected”.

For `C[C@]12CC[C@@H]3c4ccc(O)cc4CC[C@H]3[C@@H]1C[C@H](O)[C@@H]2O` [EPIESTRIOL], the Drug metabolism [3] was “metabolite_not_detected” and the Drug metabolism [4] was 2700 pmol/min/mg.

With `C[C@]12CC[C@@H]3c4ccc(O)cc4CC[C@H]3[C@@H]1C[C@@H](O)[C@H]2O` the Drug metabolism [5] was “metabolite_detected”.
